One block for each compound: values may come before it. Active and inactive are the calls of the source. No cut-off for these calls is given here.
Experiments:
[1] = Cmax in Sprague-Dawley rat at 10 to 100 mg/kg, po by LC-MS/MS analysis; format: ADME, organism-based; conditions: in vivo
How it was run: (§1)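 Single oral dose of 10, 30 or 100 mg/kg to 7-week-old female Sprague–Dawley rats (n = 3), vehicle 10% v/v DMSO, 5% v/v Cremophor EL, 85% v/v water. Subclavian-vein blood drawn at 0.5, 1, 2, 4, 8 and 24 h post dose; plasma separated by centrifugation and drug measured by LC-MS/MS.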

[2] = Intrinsic clearance in human; format: ADME, organism-based; conditions: in vivo
[3] = Oral bioavailability in Sprague-Dawley rat at 10 to 100 mg/kg by LC-MS/MS analysis; format: ADME, organism-based; conditions: in vivo
[4] = Cmax in Sprague-Dawley rat at 100 mg/kg, po by LC-MS/MS analysis; format: ADME, organism-based; set-up: dose 100 mg/kg, route oral; conditions: in vivo; how it was run: as §1
[5] = biological target: Prostaglandin E2 receptor EP4 subtype (Homo sapiens, UniProt P35408); assay: Binding affinity to EP4 receptor (unknown origin)
[6] = Protein binding in Sprague-Dawley rat plasma at 10 to 100 mg/kg, po by LC-MS/MS analysis; format: ADME, organism-based; conditions: read-out: PPB (converted)
[7] = biological target: T1, Prostaglandin E2 receptor EP1 subtype (Homo sapiens, UniProt P34995); assay: Antagonist activity at EP1 receptor (unknown origin) by reporter gene assay; format: functional
T1 sequence (P34995 whole entry): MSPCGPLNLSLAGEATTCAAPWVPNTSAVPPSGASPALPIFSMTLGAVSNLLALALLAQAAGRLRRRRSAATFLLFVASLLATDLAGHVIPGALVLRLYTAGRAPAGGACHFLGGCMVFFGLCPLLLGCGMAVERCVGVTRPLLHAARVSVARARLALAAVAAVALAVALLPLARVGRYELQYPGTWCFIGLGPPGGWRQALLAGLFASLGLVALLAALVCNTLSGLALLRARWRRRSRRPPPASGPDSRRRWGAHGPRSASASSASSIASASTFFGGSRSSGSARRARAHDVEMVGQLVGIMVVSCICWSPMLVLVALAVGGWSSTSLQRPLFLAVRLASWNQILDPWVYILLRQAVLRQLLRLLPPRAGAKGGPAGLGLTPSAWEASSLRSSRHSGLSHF

[8] = Drug uptake in Sprague-Dawley rat plasma at 100 mg/kg, po after 24 hrs by LC-MS/MS analysis; format: ADME, organism-based; conditions: in vivo; how it was run: as §1
Rattus norvegicus [9] = assay: Osteogenic activity in Sprague-Dawley rat drill-hole femoral fracture model assessed as callus formation at 100 mg/kg, po qd for 28 days; format: functional, organism-based; conditions: in the assay text read “closed” for “drill-hole”
How it was run: (§2)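 Closed mid-diaphyseal femur fracture in 8-week-old Sprague–Dawley rats under ip pentobarbital (50 mg/kg). Medial parapatellar arthrotomy, 1 mm drill hole at intercondylar fossa, 21-gauge needle inserted through the medullary canal, fracture by three-point bending. Oral drug or 0.5% MC vehicle given for 28 days. Radiographs at 0, 7, 14, 21, 28 days; outer hard callus area traced by image analysis.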

[10] = Cmax in Sprague-Dawley rat at 30 mg/kg, po by LC-MS/MS analysis; format: ADME, organism-based; set-up: dose 30 mg/kg, route oral; conditions: in vivo; how it was run: as §1
[11] = Drug uptake in Sprague-Dawley rat plasma at 30 mg/kg, po qd for 4 weeks by LC-MS/MS analysis; format: ADME, organism-based; conditions: in vivo, 672 h
How it was run: (§3)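 Sprague–Dawley rats with femoral fractures dosed orally for 28 days (30 mg/kg once daily, 30 mg/kg twice daily, or 100 mg/kg once daily). Subclavian-vein blood taken 30 min before dosing (trough) or 1 h after dosing on days 1, 2, 3, 7, 14, 21 and 28; plasma drug measured by LC-MS/MS.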

[12] = biological target: Prostaglandin E2 receptor EP2 subtype (Homo sapiens, UniProt P43116); assay: Binding affinity to EP2 receptor (unknown origin)
[13] = Drug uptake in Sprague-Dawley rat plasma at 30 mg/kg, po bid for 4 weeks by LC-MS/MS analysis; format: ADME, organism-based; conditions: in vivo, 672 h; how it was run: as §3
[14] = biological target: T1, Prostaglandin E2 receptor EP1 subtype; assay: Binding affinity to EP1 receptor (unknown origin) by binding assay
Rattus norvegicus [15] = assay: AUC (0 to 8 hrs) in Sprague-Dawley rat at 10 to 100 mg/kg, po by LC-MS/MS analysis; format: ADME, organism-based; conditions: in vivo; how it was run: as §1
[16] = Cmax in Sprague-Dawley rat at 10 mg/kg, po by LC-MS/MS analysis; format: ADME, organism-based; set-up: dose 10 mg/kg, route oral; conditions: in vivo; how it was run: as §1
[17] = biological target: T2, Prostaglandin E2 receptor EP3 subtype (Homo sapiens, UniProt P43115); assay: Binding affinity to EP3 receptor (unknown origin)
T2 sequence (P43115 whole entry): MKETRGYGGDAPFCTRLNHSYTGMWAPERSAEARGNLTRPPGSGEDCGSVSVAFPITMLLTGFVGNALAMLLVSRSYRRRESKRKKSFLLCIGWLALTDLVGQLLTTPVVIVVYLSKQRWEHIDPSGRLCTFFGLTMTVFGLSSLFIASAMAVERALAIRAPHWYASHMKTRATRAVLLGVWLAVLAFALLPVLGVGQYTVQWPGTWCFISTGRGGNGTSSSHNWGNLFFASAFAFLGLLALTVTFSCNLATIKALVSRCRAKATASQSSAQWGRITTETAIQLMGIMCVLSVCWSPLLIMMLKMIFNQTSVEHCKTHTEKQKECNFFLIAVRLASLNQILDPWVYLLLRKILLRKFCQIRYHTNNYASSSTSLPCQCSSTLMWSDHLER

[18] = Drug uptake in Sprague-Dawley rat plasma at 100 mg/kg, po qd for 4 weeks by LC-MS/MS analysis; format: ADME, organism-based; conditions: in vivo, 672 h; how it was run: as §3
Rattus norvegicus [19] = assay: Osteogenic activity in Sprague-Dawley rat drill-hole femoral fracture model assessed as callus formation at 30 mg/kg, po bid for 28 days; format: functional, organism-based; conditions: in the assay text read “closed” for “drill-hole”; how it was run: as §2
[20] = Permeability in MDCK cells; format: ADME, cell-based, Canis lupus familiaris; conditions: dog, read-out: permeability
[21] = Intrinsic clearance in rat; format: ADME, organism-based; conditions: in vivo
Rattus norvegicus [22] = assay: Osteogenic activity in Sprague-Dawley rat drill-hole femoral fracture model assessed as callus formation at 30 mg/kg, po qd for 28 days; format: functional, organism-based; conditions: in the assay text read “closed” for “drill-hole”; how it was run: as §2
Salmonella typhimurium = assay: Mutagenicity in Salmonella typhimurium by Ames test; format: toxicity, organism-based; conditions: salmonella enterica subsp. enterica serovar typhimurium
[23] = biological target: T3, Prostaglandin E2 receptor EP1 subtype (Homo sapiens) (UniProt P34995); assay: Antagonist activity at EP1 receptor (unknown origin) at 100 nM by reporter gene assay relative to control; format: functional
T3 sequence (whole entry): T1 sequence (P34995 whole entry)

Sequence of Prostaglandin E2 receptor EP4 subtype (P35408 whole entry): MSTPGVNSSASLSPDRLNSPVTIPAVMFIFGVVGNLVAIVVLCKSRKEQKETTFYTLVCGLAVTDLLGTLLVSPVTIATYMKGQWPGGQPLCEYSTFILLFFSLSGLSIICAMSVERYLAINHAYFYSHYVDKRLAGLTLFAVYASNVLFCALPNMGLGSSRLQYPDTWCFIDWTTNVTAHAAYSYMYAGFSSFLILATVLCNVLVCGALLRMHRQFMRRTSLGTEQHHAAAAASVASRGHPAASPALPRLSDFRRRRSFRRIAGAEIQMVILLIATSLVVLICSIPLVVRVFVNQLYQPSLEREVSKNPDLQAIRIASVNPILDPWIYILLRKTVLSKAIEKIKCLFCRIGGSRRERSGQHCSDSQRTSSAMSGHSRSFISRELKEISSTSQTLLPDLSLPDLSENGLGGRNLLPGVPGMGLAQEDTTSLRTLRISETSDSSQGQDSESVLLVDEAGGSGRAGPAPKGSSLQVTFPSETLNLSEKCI
Sequence of Prostaglandin E2 receptor EP2 subtype (P43116 whole entry): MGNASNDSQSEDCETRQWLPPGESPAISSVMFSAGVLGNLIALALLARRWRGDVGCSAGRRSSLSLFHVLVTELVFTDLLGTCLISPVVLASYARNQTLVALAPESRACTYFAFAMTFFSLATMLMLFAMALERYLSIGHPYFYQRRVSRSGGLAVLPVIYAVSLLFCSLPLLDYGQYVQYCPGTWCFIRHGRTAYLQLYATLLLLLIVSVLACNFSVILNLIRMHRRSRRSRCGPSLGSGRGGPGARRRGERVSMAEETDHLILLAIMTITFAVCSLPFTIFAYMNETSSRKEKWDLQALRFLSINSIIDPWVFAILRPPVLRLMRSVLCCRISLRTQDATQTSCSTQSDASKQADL

Cmax [1]: 2.62 µM
CLint scaled [2]: 70 mL/min/kg
bioavailability [3]: 26%
Cmax [4]: 179 µM
Ki [5]: > 2700 nM
fraction unbound [6]: 0.026
IC50 [7]: 0.3 nM
Drug uptake [8]: Active
Cmax [10]: 75.1 µM
Drug uptake [11]: Active
Ki [12]: > 8700 nM
Drug uptake [13]: Active
Ki [14]: 8.7 nM
AUC (Rattus norvegicus [15]): 5.71 microM/L.hr
Cmax [16]: 24.8 µM
Ki [17]: > 5000 nM
Drug uptake [18]: Active
Papp [20]: 23.5 ×10⁻⁶ cm/s
CLint scaled [21]: 94 mL/min/kg
Structure (SMILES): O=C(O)c1csc(-n2nc(-c3ccccc3)c3ccc(C(F)(F)F)nc32)n1
Activity (Rattus norvegicus [9]): Active
Activity (Rattus norvegicus [19]): Active
Activity (Rattus norvegicus [22]): Active
Activity (Salmonella typhimurium): Non-Toxic

CLint scaled [2]: 146 mL/min/kg
IC50 [7]: 0.7 nM
Papp [20]: 39 ×10⁻⁶ cm/s
CLint scaled [21]: 232 mL/min/kg
Structure (SMILES): O=C(O)c1csc(-n2nc(C3=CCCCO3)c3ccc(C(F)(F)F)cc32)n1

inhibition [23]: 11%
Structure (SMILES): O=C(O)c1csc(-n2nc(-c3ccccc3)c3ccc(N4CCCC4)nc32)n1

IC50 [7]: 12 nM
Structure (SMILES): CN(C)c1ccc2c(-c3ccccc3)nn(-c3nc(C(=O)O)cs3)c2n1

Cmax [1]: 5.34 µM
AUC (Rattus norvegicus [15]): 9.27 microM/L.hr
Structure (SMILES): O=C(O)c1csc(-n2nc(-c3ccccc3)c3ccc(C(F)(F)F)cc32)n1

IC50 [7]: 40 nM
Structure (SMILES): O=C(O)c1csc(-n2nc(-c3ccccc3)c3ccc(N4CCC4)nc32)n1

IC50 [7]: 12 nM
Structure (SMILES): O=C(O)c1csc(-n2nc(-c3ccccc3)c3ncc(C(F)(F)F)cc32)n1

CLint scaled [2]: 48 mL/min/kg
IC50 [7]: 12 nM
Papp [20]: 19.7 ×10⁻⁶ cm/s
CLint scaled [21]: 111 mL/min/kg
Structure (SMILES): O=C(O)c1csc(Cn2nc(-c3ccccc3)c3ccc(C(F)(F)F)cc32)n1
